From PMC7825188 (CPT: Pharmacometrics & Systems Pharmacology, 2020)
Read-outs that look alike come from different tables or passages of the source.

Experiments:
[1] = format: in vivo, human; settings: MBCT103
Summary of the method: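 Healthy men received period 1 as in the azithromycin study (single 14 mg oral dose). In period 2, itraconazole oral solution 200 mg was given once daily on days 1–14, with a single acumapimod dose on day 7, 2 h post-itraconazole. Washout was ≥16 days. Plasma was sampled predose to 192 h and assayed by LC-MS/MS. Noncompartmental Cmax and AUCs were ln-transformed and analysed by ANOVA, giving GMR with 90% CI.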

CYP3A4 = CYP3A4 (Homo sapiens, UniProt P08684); test: In vitro CYP phenotyping of acumapimod; format: in vitro ADME; settings: both models; based on in vitro phenotyping data
Human mass balance study = format: in vivo; settings: assigned to biliary clearance (Model 1) or unabsorbed drug (Model 2)
[2] = Study MBCT102: safety and tolerability; format: in vivo, human
Summary of the method: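 AEs and SAEs were recorded from check-in on day −1 until the post-study physical examination (day 15). TEAEs were AEs that were new after treatment or worsened in intensity or frequency. Intensity was graded mild, moderate or severe.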

[3] = Study MBCT103: safety and tolerability; format: in vivo, human
Summary of the method: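 AEs and SAEs were recorded from check-in on day −1 until a follow-up call 14 days after the last acumapimod dose. TEAEs were AEs that were new after treatment or worsened in intensity or frequency. Intensity was graded mild, moderate or severe. The safety set comprised all subjects receiving ≥1 acumapimod dose.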

P‐glycoprotein (P‐gp) = P‐glycoprotein (P‐gp) (Homo sapiens, UniProt P08183); test: P-gp substrate status of acumapimod; format: in vitro ADME
[4] = format: in vivo, human; settings: MBCT102
Summary of the method: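 Healthy men (18–65 y, BMI 18–30, nonsmokers) completed two periods ≥14 days apart. Period 1 was a single oral 14 mg dose (2 × 7 mg capsules). In period 2, azithromycin 500 mg was given daily on days −1 to 2, with acumapimod on day 1. Plasma (K2EDTA) was sampled predose to 168 h, plus 336 h in period 2, and assayed by LC-MS/MS (1.0–1,000 ng/mL). Noncompartmental Cmax and AUCs were ln-transformed and analysed by ANOVA, giving GMR with 90% CI.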

[5] = acumapimod + itraconazole vs. acumapimod alone
[6] = itraconazole, upper 90% CI of GMR
[7] = with itraconazole relative to acumapimod alone
[8] = acumapimod + azithromycin relative to acumapimod alone
[9] = azithromycin, upper 90% CI of GMR
[10] = with azithromycin vs. acumapimod alone

Sequence of P‐glycoprotein (P‐gp) (P08183 whole entry): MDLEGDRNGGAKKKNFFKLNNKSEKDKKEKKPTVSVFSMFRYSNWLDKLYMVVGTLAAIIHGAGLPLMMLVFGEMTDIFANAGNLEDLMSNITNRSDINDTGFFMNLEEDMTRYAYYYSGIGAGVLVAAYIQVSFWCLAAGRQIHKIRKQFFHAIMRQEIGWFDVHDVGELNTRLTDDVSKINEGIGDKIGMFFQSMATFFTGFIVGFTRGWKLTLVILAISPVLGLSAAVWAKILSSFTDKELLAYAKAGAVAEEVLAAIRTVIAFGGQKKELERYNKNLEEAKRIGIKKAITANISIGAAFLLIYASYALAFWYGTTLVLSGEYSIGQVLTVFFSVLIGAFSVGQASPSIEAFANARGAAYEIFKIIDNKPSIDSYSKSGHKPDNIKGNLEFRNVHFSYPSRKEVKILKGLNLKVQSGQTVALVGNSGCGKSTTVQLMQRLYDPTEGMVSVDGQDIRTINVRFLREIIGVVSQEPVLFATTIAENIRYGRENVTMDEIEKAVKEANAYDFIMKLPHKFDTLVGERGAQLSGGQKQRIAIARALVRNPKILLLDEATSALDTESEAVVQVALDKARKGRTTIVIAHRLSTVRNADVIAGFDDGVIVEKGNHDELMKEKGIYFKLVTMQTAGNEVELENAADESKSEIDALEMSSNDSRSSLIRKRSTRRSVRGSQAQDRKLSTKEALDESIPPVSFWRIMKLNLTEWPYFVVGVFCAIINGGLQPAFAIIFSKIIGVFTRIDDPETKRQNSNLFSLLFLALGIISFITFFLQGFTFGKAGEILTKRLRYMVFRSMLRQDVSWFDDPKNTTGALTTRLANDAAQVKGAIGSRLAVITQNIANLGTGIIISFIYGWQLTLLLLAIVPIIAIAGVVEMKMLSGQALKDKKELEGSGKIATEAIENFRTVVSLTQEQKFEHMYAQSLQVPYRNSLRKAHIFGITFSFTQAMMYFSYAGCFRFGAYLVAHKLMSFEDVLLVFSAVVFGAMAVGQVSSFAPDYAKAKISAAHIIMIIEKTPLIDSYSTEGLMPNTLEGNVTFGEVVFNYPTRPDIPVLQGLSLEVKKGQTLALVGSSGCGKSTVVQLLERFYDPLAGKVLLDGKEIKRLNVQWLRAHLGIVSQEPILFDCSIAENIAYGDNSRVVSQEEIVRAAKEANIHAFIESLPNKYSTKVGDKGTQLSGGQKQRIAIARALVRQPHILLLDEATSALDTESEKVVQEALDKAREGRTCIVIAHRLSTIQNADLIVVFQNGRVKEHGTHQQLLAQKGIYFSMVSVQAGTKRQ
Sequence of CYP3A4 (P08684 whole entry): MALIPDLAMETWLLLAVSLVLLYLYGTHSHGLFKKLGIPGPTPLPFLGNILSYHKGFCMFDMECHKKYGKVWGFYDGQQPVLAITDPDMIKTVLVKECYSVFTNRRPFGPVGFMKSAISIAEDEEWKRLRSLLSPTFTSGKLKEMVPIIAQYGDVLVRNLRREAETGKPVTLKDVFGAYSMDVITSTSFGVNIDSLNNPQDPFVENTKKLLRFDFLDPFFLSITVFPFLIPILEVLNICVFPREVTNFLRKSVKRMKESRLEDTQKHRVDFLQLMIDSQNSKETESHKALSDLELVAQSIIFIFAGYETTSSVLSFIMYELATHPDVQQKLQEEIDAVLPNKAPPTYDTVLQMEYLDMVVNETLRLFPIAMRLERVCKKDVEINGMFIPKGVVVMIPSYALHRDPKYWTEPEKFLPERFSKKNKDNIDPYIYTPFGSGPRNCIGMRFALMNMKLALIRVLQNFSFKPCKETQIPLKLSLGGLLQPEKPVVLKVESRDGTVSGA

## Cc1ccc(C(=O)NC2CC2)cc1-n1ncc(C(=O)c2cccc(C#N)c2)c1N [acumapimod]
[1]; [5]
  AUC0–t ratio (adjusted GMR): 110.09%
  AUC0–∞ ratio (adjusted GMR): 110.22%
  Cmax ratio (adjusted GMR): 99.44%
[1]; [6]
  upper limit of interaction, AUC0–t: 120%
  upper limit of interaction, AUC0–∞: 120%
  upper limit of interaction, Cmax: 109%
[1]; [7]
  change in Cmax: no change
  increase of geometric mean AUC0–t: 10%
  increase of geometric mean AUC0–∞: 10%
CYP3A4
  share of CYP‐mediated metabolism assigned to CYP3A4: 97.8%
Human mass balance study
  dose recovered in the feces: 33.9%
[2]
  SAEs or deaths: No SAEs or deaths were reported
  safety laboratory, vital signs, electrocardiogram, physical examination: No clinically relevant findings
[2]; 8 of 16 subjects, both periods
  subjects reporting TEAEs: 50%
[2]; 16 subjects, both periods
  number of TEAEs, overall: Fifteen
[2]; acumapimod alone (period 1)
  number of TEAEs: 7
[2]; acumapimod with azithromycin (period 2)
  number of TEAEs: 8
[2]; all TEAEs
  intensity of TEAEs: mild or moderate
[2]; one TEAE, first exposure (acumapimod alone)
  TEAE considered likely related to acumapimod: acneiform rash
[3]
  deaths, SAEs, severe TEAEs: No deaths, SAEs, or severe TEAEs were reported
  treatment-related TEAEs: No TEAEs were judged to be treatment related
  vital signs, electrocardiogram, laboratory parameters: No safety concerns were raised
[3]; 6 of 16 subjects, both periods
  subjects reporting TEAEs: 37.5%
[3]; 16 subjects, both periods
  number of TEAEs, overall: 10
[3]; acumapimod and itraconazole (period 2)
  number of TEAEs: 8
[3]; co‐administration of acumapimod and itraconazole
  liver function tests and central nervous system AEs: no clinically meaningful changes
P‐glycoprotein (P‐gp)
  P-gp substrate status: substrate of P‐glycoprotein (P‐gp)
[4]; [8]
  AUC0–t ratio (adjusted GMR): 105.65%
  AUC0–∞ ratio (adjusted GMR): 104.32%
  Cmax ratio (adjusted GMR): 106.34%
[4]; [9]
  upper limit of the interaction, AUC0–t: 112%
  upper limit of the interaction, AUC0–∞: 110%
  upper limit of the interaction, Cmax: 115%
[4]; [10]
  increase of geometric mean AUC0–∞: 4.3%
  increase of geometric mean Cmax: 6.3%
